Test results taken from ChEMBL document CHEMBL1123121, “Aminotetralone analogues of ketamine: synthesis and evaluation of hypnotic and locomotor properties in mice” (1985).

System: Mus musculus
Assay: Ability to cause […] in mice represented as no. of counts for each animal for a total of 90 min when 100 mg/kg dose was administered intraperitoneally
Assay type: functional
Conditions: route intraperitoneal
Method in brief: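 Mice given the compound intraperitoneally at 100 mg kg-1, dissolved in distilled water; controls received 0.2 mL normal saline. Each mouse was placed on an electronic activity monitor and its counts were recorded for 90 min after injection. Counts per minute were taken as total counts divided by 90. Six animals per group, mean ± SEM, groups compared by Duncan's multiple-range test. Experiments were run between 13.00 and 17.00 h at 20-24 °C.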

Going from CC1(N)CCc2ccccc2C1=O (stereo unspecified) to CN(C)C1(C)CCc2ccccc2C1=O (stereo unspecified), the Counts rises from 60.6 min⁻¹ to 67.1 min⁻¹.

Going from CN(C)C1(C)C(=O)CCc2ccccc21 (stereo unspecified) to CNC1(C)C(=O)CCc2ccccc21 (stereo unspecified), the Counts rises from 22.9 min⁻¹ to 25.8 min⁻¹.

Going from CNC1(C)c2ccccc2CCC1O (stereo unspecified) to CC1(N)c2ccccc2CCC1O (stereo unspecified), the Counts falls from 20.2 min⁻¹ to 16.2 min⁻¹.

Compared with CC1(N)C(=O)CCc2ccccc21 (stereo unspecified), CC1(N2CCCCC2)C(=O)CCc2ccccc21 (stereo unspecified) is lower in Counts: 27.2 min⁻¹ for the first, 4.4 min⁻¹ for the second.

First: CC1(N2CCCCC2)c2ccccc2CCC1O (stereo unspecified)
Second: CN(C)C1(C)c2ccccc2CCC1O (stereo unspecified)
The Counts of the first is lower: 21.6 min⁻¹ for the first, 37.5 min⁻¹ for the second.

CNC1(c2ccccc2Cl)CCCCC1=O (stereo unspecified) [KETAMINE] was tested, and the Counts was 94.3 min⁻¹.
